Columns and labels:
X = X (Homo sapiens, UniProt P28074); experiment: In vitro proteasome activity assay, purified human 20S proteasome, Ac-WLA-AMC; format: biochemical
LMP7 = LMP7 (Homo sapiens, UniProt P28062); experiment: In-cellulo LMP7 inhibition in RPMI-8226/ABCB1 vs parental RPMI-8226 cells; format: cell-based; details: Supple. Table S1
Outline: (§1)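 Lysates (14,000 g, 20 min, 4 °C; 5 μg protein) in 20 mM Tris-HCl, 0.5 mM EDTA, 0.035% SDS, pH 8.0, received Ac-PAL-AMC (LMP2) or Ac-ANW-AMC (LMP7), each at 100 μM. Fluorescence (ex 360/em 460 nm) was read every minute for 1 h. IC50s were compared between lines.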

ABCG2 = target: T1, ABCG2 (Homo sapiens, UniProt Q9UNQ0); experiment: ABCG2 interaction assay; format: cell-based; details: MDCKII/ABCG2 cells, PhA 1 μM; DB-60 (20) 2 or 5 μM, Ko143 0.2 μM
T1 sequence (Q9UNQ0 1-655): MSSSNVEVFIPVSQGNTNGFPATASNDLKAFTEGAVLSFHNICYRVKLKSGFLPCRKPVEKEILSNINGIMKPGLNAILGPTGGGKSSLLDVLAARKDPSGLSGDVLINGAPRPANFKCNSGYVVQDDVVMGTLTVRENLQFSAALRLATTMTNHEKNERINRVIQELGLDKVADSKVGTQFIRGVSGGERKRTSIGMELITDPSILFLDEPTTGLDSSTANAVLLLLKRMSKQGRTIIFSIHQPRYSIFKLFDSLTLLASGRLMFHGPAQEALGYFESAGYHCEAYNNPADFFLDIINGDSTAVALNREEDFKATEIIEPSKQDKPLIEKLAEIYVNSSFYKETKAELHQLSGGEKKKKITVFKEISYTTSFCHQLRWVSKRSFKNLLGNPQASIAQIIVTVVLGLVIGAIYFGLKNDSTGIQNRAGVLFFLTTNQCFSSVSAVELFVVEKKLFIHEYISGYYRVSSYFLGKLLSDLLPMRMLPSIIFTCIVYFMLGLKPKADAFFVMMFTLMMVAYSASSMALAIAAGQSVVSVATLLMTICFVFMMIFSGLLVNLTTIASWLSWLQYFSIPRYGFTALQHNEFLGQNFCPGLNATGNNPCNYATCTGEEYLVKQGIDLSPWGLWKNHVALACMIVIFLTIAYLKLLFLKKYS

[1] = In vitro metabolic stability in mouse whole blood; format: in vitro ADME; details: ICR mice, 1 μM, 0, 10 and 30 min, compared with YU102
Outline: (§2)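 Matrices came from male 7-week-old ICR mice: whole blood with 25 IU/mL heparin, and liver homogenised in ice-cold PBS (2.5 mL/g). After pre-incubation at 37 °C, test compound was added to 1 μM final. Sampling was at 0, 10 and 30 min for blood and 0, 10 and 20 min for liver. […] Remaining drug was measured by LC-MS/MS.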

[2] = In vitro metabolic stability in mouse liver homogenates; format: in vitro ADME; details: ICR mice, 1 μM, 0, 10 and 20 min, compared with YU102
Outline: as §2

IL-1α [3] = experiment: IL-1α release by LPS-activated BV-2 cells; format: cell-based, murine; details: LPS 1 μg/mL
Outline: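 BV-2 microglia were stimulated with LPS (1 μg/mL). IL-1α in the culture supernatants was measured by sandwich ELISA. Supernatants and standards (seven serial twofold dilutions) sat overnight at 4 °C on capture-antibody plates, then went through detection antibody (1 h), avidin-HRP (30 min), substrate, and a 2N H2SO4 stop. A450 was read. Three technical replicates, SD shown.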

LMP2 [4] = target: LMP2 (Mus musculus, UniProt P28076); experiment: LMP2 activity in brain homogenates after single intravenous dosing; format: in vivo; details: ICR mice, single intravenous dosing 10 mg/kg, 1-hour post-dosing
Tg2576 mice = experiment: Morris water maze, probe trial and passive avoidance in Tg2576 mice; format: in vivo, mouse; details: 10 mg/kg twice weekly for 3 weeks
Outline: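 Tg2576 mice (9-month-old, acclimatised one month) were injected with 10 mg/kg twice weekly for 3 weeks. Morris water maze training ran on days 1–5: hidden platform 1–1.5 cm below 25 ± 1 °C water, three 60-s trials daily from randomised starts. The probe trial on day 6 tracked swimming for 60 s and recorded time in the former platform quadrant by video. Student's t-test, n=5.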

IL-1α [5] = experiment: Serum IL-1α levels in Tg2576 mice; format: in vivo, mouse; details: 10 mg/kg twice weekly for 3 weeks, vs vehicle
Outline: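 Serum from 9-month-old Tg2576 mice (dosed or vehicle) diluted 1:5, then incubated with IL-1α standards (seven serial twofold dilutions) on capture-antibody-coated plates for 2 h at room temperature. Five washes, detection antibody 1 h, avidin-HRP 30 min, five washes, substrate, stop with 2N H2SO4. Absorbance read at 450 nm; n=3.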

[6] = test system: retinal pigment epithelium (RPE); experiment: RPE flat mounts, anti-β-catenin immunostaining; format: in vivo, mouse
Outline: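 After behaviour testing, eyes from treated Tg2576 mice and from age-matched non-transgenic ICR mice were fixed in 4% paraformaldehyde (1 h, RT). Eyecups were dissected, retina removed, and RPE sheets permeabilised (0.2% Triton X-100, 15 min) and blocked (3% BSA, 1 h). Sheets were stained with anti-β-catenin (1:100, overnight 4 °C), then Alexa 555 secondary (1:1000, 2 h RT), and imaged by confocal microscopy. Images are representative of 3 independent replicates.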

[7] = Observation of overt toxicity during treatment; format: in vivo; details: Tg2576 or non-transgenic ICR mice during the test period
LMP2 [8] = target: T2, LMP2 (Homo sapiens, UniProt P28065); experiment: In-cellulo LMP2 inhibition in RPMI-8226/ABCB1 vs parental RPMI-8226 cells; format: cell-based; details: either cell line
Outline: as §1

LMP2 [9] = target: T2, LMP2; experiment: In vitro proteasome activity assay, purified human 20S proteasome, Ac-PAL-AMC; format: biochemical; details: P3-proline substitution of 21, purified proteasome

Compound	IC50 (X)	LMP2 inhibitory potency compared with 21 (LMP2 [9])	also measured
C[C@]1(C(=O)[C@H](Cc2ccccc2)NC(=O)[C@@H]2Cc3ccc(cc3)OCCCCCCCC(=O)N3CCC[C@H]3C(=O)N2)CO1 [compound 20, (1^2S,4S)-N-((S)-1-((R)-2-Methyloxiran-2-yl)-1-oxo-3-phenylpropan-2-yl)-2,15-dioxo-7-oxa-3-aza-1(2,1)-pyrrolidina-6(1,4)-benzenacyclopentadecaphane-4-carboxamide]	–	–	fold decrease of LMP7 inhibition, RPMI-8226/ABCB1 vs parental RPMI-8226 (LMP7): ~ 2 fold; inhibition of the ABCG2-mediated efflux of PhA (cellular accumulation of PhA) (ABCG2): no inhibition of the ABCG2-mediated efflux of PhA; metabolic stability in whole blood [1]: greater metabolic stability than YU102; stability in liver homogenates [2]: superior to YU102; release of IL-1α by LPS-activated microglial BV-2 cells (IL-1α [3]): decreased the release of IL-1α; inhibition of LMP2 activity in brain homogenates (LMP2 [4]): no appreciable inhibition of the LMP2 activity; probe trial: percentage of time spent in the target quadrant (Tg2576 mice; day 6, vs control): higher than control mice; passive avoidance test: step-through latency (Tg2576 mice; days 7-8, vs control): performed better in a fear-aggravated test (passive avoidance) than control mice; serum levels of IL-1α (IL-1α [5]): lower in Tg2576 mice receiving DB-60 (20) treatment than the control mice; RPE structure in Tg2576 mice ([6]; Tg2576 mice after behavior tests, anti-β-catenin staining): displayed the orderly structure; RPE structural integrity in non-transgenic ICR mice ([6]; age-matching non-transgenic ICR mice treated with DB-60 (20)): not affected; overt toxicity [7]: No sign of overt toxicity
C[C@]1(C(=O)[C@H](Cc2ccccc2)NC(=O)[C@@H]2COCCCCCC(=O)N3CCC[C@H]3C(=O)N2)CO1 [compound 25, (3S,15aS)-N-((S)-1-((R)-2-Methyloxiran-2-yl)-1-oxo-3-phenylpropan-2-yl)-1,11-dioxotetradecahydropyrrolo[2,1-f][1]oxa[4,7]diazacyclotridecine-3-carboxamide]	> 10 µM	–	–
CC(C)C[C@H](NC(=O)[C@@H]1COCCCCCC(=O)NCC(=O)N2CCC[C@H]2C(=O)N1)C(=O)[C@@]1(C)CO1 [compound 26, (3S,18aS)-N-((S)-4-Methyl-1-((R)-2-methyloxiran-2-yl)-1-oxopentan-2-yl)-1,11,14-trioxohexadecahydro-6H-pyrrolo[2,1-f][1]oxa[4,7,10]triazacyclohexadecine-3-carboxamide]	> 10 µM	–	LMP2 inhibition in RPMI-8226/ABCB1 and parental RPMI-8226 cells (LMP2 [8]): no LMP2 inhibition in either cell line
CC(C)C[C@H](NC(=O)[C@@H]1COCCCCCCC(=O)NCC(=O)N2CCC[C@H]2C(=O)N1)C(=O)[C@@]1(C)CO1 [compound 27, (3S,19aS)-N-((S)-4-Methyl-1-((R)-2-methyloxiran-2-yl)-1-oxopentan-2-yl)-1,12,15-trioxooctadecahydropyrrolo[2,1-f][1]oxa[4,7,10]triazacycloheptadecine-3-carboxamide]	> 10 µM	–	LMP2 inhibition in RPMI-8226/ABCB1 and parental RPMI-8226 cells (LMP2 [8]): no LMP2 inhibition in either cell line
CC(C)C[C@H](NC(=O)[C@@H]1COCCCCCC(=O)N2C[C@H](F)C[C@H]2C(=O)N1)C(=O)[C@@]1(C)CO1 [compound 32, (3S,14S,15aS)-14-Fluoro-N-((S)-4-methyl-1-((R)-2-methyloxiran-2-yl)-1-oxopentan-2-yl)-1,11-dioxotetradecahydropyrrolo[2,1-f][1]oxa[4,7]diazacyclotridecine-3-carboxamide]	> 10 µM	substantial decrease in the LMP2 inhibitory potency	–
CC(C)C[C@H](NC(=O)[C@@H]1COCCCCCC(=O)N2CC[C@H]2C(=O)N1)C(=O)[C@@]1(C)CO1 [compound 35, (10S,13S)-N-((S)-4-Methyl-1-((R)-2-methyloxiran-2-yl)-1-oxopentan-2-yl)-2,12-dioxo-8-oxa-1,11-diazabicyclo[11.2.0]pentadecane-10-carboxamide]	> 10 µM	LMP2 inhibitory potency similar to 21	–
CC(C)C[C@H](NC(=O)[C@@H]1COCCCCCC(=O)N2CCCC[C@H]2C(=O)N1)C(=O)[C@@]1(C)CO1 [compound 36, (3S,16aS)-N-((S)-4-Methyl-1-((R)-2-methyloxiran-2-yl)-1-oxopentan-2-yl)-1,11-dioxotetradecahydro-2H-pyrido[2,1-f][1]oxa[4,7]diazacyclotridecine-3-carboxamide]	> 10 µM	substantial decrease in the LMP2 inhibitory potency	–

More lines, main results first:

IC50 (X)	Compound	LMP2 inhibitory potency compared with 21 (LMP2 [9])	also measured
> 10 µM	CC(C)C[C@H](NC(=O)[C@@H]1Cc2ccc(cc2)OCCCCCCC(=O)N2CCC[C@H]2C(=O)N1)C(=O)[C@@]1(C)CO1 [compound 16, (1^2S,4S)-N-((S)-4-Methyl-1-((R)-2-methyloxiran-2-yl)-1-oxopentan-2-yl)-2,14-dioxo-7-oxa-3-aza-1(2,1)-pyrrolidina-6(1,4)-benzenacyclotetradecaphane-4-carboxamide]	–	–
> 10 µM	CC(C)C[C@H](NC(=O)[C@@H]1COCCCCCC(=O)N2CC(F)(F)C[C@H]2C(=O)N1)C(=O)[C@@]1(C)CO1 [compound 33, (3S,15aS)-14,14-Difluoro-N-((S)-4-methyl-1-((R)-2-methyloxiran-2-yl)-1-oxopentan-2-yl)-1,11-dioxotetradecahydropyrrolo[2,1-f][1]oxa[4,7]diazacyclotridecine-3-carboxamide]	LMP2 inhibitory potency similar to 21	–
> 10 µM	CC(C)C[C@H](NC(=O)[C@@H]1COCCCCCC(=O)N2CCC[C@@]2(C)C(=O)N1)C(=O)[C@@]1(C)CO1 [compound 34, (3S,15aS)-15a-Methyl-N-((S)-4-methyl-1-((R)-2-methyloxiran-2-yl)-1-oxopentan-2-yl)-1,11-dioxotetradecahydropyrrolo[2,1-f][1]oxa[4,7]diazacyclotridecine-3-carboxamide]	substantial decrease in the LMP2 inhibitory potency	–
